ABHD5 PLIN5 PPI – blocks binding of human ABHD5 to perilipin-5 | Q00G26+Q8WTS1 | Split G. princeps luciferase complementation, luminescence, 4 h | inhibition, % at 4 µM | actives 0.78% (n = 360,000) | AID 602281;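 active = inhibition above the mean inhibition across every tested compound plus 3 SD, cut at about 22% in these data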;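 note: 0% = DMSO only wells and the 100% control is not disclosed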
UHRF1 MBD2 ctr – UHRF1 methyl-DNA binding inhibition; UHRF1 binding to methylated oligo, TR-FRET; inhibition, % at 4.4 µM; actives 0.75% (n = 370,000); AID 687016; in the data active = inhibition above about 21%;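 note: UHRF1 SRA domain binding a hemimethylated CpG hairpin DNA probe; 0% = median of test compound wells and 100% = reference inhibitor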
PRMT1 FP inh – PRMT1 (human) inhibition, primary screen | Q99873 | inhibition, % at 2.79 µM | actives 1.3% (n = 370,000) | AID 652257 | recombinant PRMT1, activity-based probe fluorescence polarization;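 active = inhibition above about 21% made by adding two undisclosed values, limit read from the data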
MBD2 DNA inh – MBD2-methylated oligo binding inhibition | TR-FRET, MBD2 binding to methylated oligonucleotide | inhibition, % at 4.4 µM | actives 0.31% (n = 370,000) | AID 686964; in the data active = inhibition above about 13%
Target sequence (Q9UBB5 whole entry, looked up): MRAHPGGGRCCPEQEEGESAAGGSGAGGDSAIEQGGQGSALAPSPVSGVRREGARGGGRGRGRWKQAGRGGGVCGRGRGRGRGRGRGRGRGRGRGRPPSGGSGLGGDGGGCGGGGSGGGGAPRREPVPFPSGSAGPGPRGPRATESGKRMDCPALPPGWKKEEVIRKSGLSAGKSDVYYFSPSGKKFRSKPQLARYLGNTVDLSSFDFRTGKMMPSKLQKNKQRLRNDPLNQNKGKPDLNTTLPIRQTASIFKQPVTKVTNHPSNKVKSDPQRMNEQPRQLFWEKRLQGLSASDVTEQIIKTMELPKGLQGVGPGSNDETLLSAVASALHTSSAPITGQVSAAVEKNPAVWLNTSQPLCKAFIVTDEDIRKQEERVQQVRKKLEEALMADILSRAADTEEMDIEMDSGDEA
LEDGF integ inh – blocks HIV-1 LEDGF/p75-dependent DNA integration. TR-FRET IN-LEDGF/p75 DNA integration, Eu/Cy5. actives 0.64% (n = 370,000). inhibition, % at 3.7 µM. AID 743269;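 active = inhibition above the screen-wide mean plus 3 SD, cut at about 13% in these data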;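 note: signal is the Cy5 over europium emission ratio at 671 and 618 nm; 0% = plate median of compound wells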
RBBP9 inhibitor – human RBBP9 hydrolase inhibition. inhibition, % at 7.94 µM. AID 1515. recombinant RBBP9, FP-Rh probe fluorescence polarization. actives 0.2% (n = 220,000);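 active = inhibition above the campaign mean of all tested compounds plus 3 SD, cut at about 14% in these data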;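 note: plate controls were DMSO wells with RBBP9 for no effect and wells lacking RBBP9 protein for full effect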
Target sequence (O75884 whole entry, looked up): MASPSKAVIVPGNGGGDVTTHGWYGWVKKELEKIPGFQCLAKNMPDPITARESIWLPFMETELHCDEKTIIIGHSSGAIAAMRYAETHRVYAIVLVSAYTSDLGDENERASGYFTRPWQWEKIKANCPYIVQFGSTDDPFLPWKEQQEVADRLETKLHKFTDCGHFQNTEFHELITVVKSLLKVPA
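Assay system: recombinant human RBBP9; Reagent: Serine-hydrolase probe FP-Rh, 375 nM pre-mixing; Doses: 7.94 µM single dose, 0.794% DMSO; Incubation: 30 min then 45 min, 25 °C; Detection: fluorescence polarization (mP), excitation 525 nm, emission 598 nm; Evaluation: percent inhibition from mP, scaled between DMSO and no-protein wells.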
ABHD5-PLIN5 conf – ABHD5-PLIN5 interaction inhibition, confirmed; shares compounds with ABHD5 PLIN5 PPI; biochemical ABHD5-PLIN5 interaction, luminescence; inhibition, % at 4 µM; actives 67% (n = 2,200); AID 651612; in the data active = inhibition above about 23%;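 note: 0% = DMSO vehicle wells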
HNF4 split-luc – counter-screen for ABHD5-PLIN5 inhibitors: HNF4 split-luciferase | shares compounds with ABHD5 PLIN5 PPI | HNF4 dimerization, luminescence, biochemical | inhibition, % at 4 µM | actives 77% (n = 2,200);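 active = mean inhibition across replicate wells exceeding the computed hit threshold, cut at about 13% in these data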;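 note: light from luciferase halves that rejoin when HNF4 fusion proteins dimerize; 0% = DMSO only wells and the 100% control is not given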
PRMT1 confirm – PRMT1 (human) inhibition, FP confirmation. shares compounds with PRMT1 FP inh. recombinant His-PRMT1, activity-based probe fluorescence polarization. inhibition, % at 2.79 µM. actives 42% (n = 3,300);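 active = mean inhibition across replicates above the hit cutoff derived for the earlier primary screen, cut at about 22% in these data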
* = called active by the depositor; x = not tested or not shown. Sampled rows, rich in hits. Any-hit rate of the full collection: about 3.1%.

SMILES	ABHD5 PLIN5 PPI	UHRF1 MBD2 ctr	PRMT1 FP inh	MBD2 DNA inh	LEDGF integ inh	RBBP9 inhibitor	ABHD5-PLIN5 conf	HNF4 split-luc	PRMT1 confirm
Cc1ccc(/C=C/C(=O)NCCc2cccc(Cl)c2)o1	39.7*	1.3	45.6*	5.0	-3.9	x	68.4*	79.2*	89.6*
CC(C)(C)OC(=O)C[C@H]1C/C=C\C[C@H](CC(=O)NCCO)C(=O)NCCOC1=O	5.1	-1.1	-5.8	2.2	0.3	x	x	x	x
C=C1C(=O)C23C(O)C1CCC2C12COC3(O)C(O)C1C(C)(C)CCC2O (stereo not drawn)	96.0*	-0.8	28.9*	-6.9	1.3	x	88.1*	105.9*	41.3*
Cc1ccc(/C=C/C(=O)NCc2ccc(S(N)(=O)=O)cc2)o1	47.2*	1.4	41.9*	-4.3	0.2	-8.8	45.6*	56.7*	80.7*
Nc1cc2ccccc2cc1NS(=O)(=O)N1CCCCC1	x	0.3	4.5	2.6	2.1	x	x	x	x
COc1ccc(-c2ccc(CCC(=O)O)o2)cc1	60.5*	-0.1	57.5*	1.1	-4.8	-12.1	13.7	64.5*	5.5
Cc1cc(C)nc(S/C=C/C(=O)c2ccccc2F)n1	47.8*	1.7	25.2*	-2.9	3.9	-2.7	95.8*	100.5*	18.6
Cc1cc2oc(=O)cc(CN3CCCCC3)c2cc1C(C)C	-2.4	0.8	-2.2	2.4	1.6	-6.2	x	x	x
O=C(Nc1cccc(Br)c1)c1ccc(CSc2ccccc2)cc1	-7.9	-1.3	-4.4	-2.6	-2.4	-3.0	x	x	x
N#Cc1ccc(/C=C/C(=O)c2ccco2)cc1	63.0*	0.1	2.5	-2.5	-3.0	-9.5	93.5*	94.8*	x
CC(=O)CC[C@H]1CC[C@]2(CCCN(Cc3nccn3C)C2)O1	x	1.4	4.5	2.1	-5.0	x	x	x	x
CCC(C)NCCCOc1ccc(C)cc1OC (stereo not drawn)	-6.6	0.1	1.4	0.2	-4.0	-5.7	x	x	x
Cc1ccc(S(=O)(=O)CCC(=O)c2cccc([N+](=O)[O-])c2)cc1	33.2*	-1.8	82.9*	2.5	1.0	x	64.9*	98.0*	90.8*
COC(=O)c1ccc(CCc2cc(O)c(Br)cc2O)cc1	92.6*	0.1	103.3*	4.7	-12.0	x	21.1	48.2*	72.0*
COC(=O)/C=C/S(=O)(=O)c1ccc(NC(C)=O)cc1	76.2*	0.2	72.9*	-2.5	1.3	-11.3	86.5*	107.0*	28.6*
CCOc1ccc2[nH]c(=O)c(CN(Cc3ccco3)C(=O)c3ccc(Br)cc3)cc2c1	30.2*	2.3	35.9*	-0.4	7.1	-1.4	89.2*	92.5*	0.0
Cc1cccc(NC(=O)C2(c3ccccc3)CC2(Cl)Cl)c1 (stereo not drawn)	-1.3	2.1	-1.0	0.1	-2.0	-14.5	x	x	x
COc1ccc(C(N)c2csc(Nc3cc(Oc4ccccc4)ncn3)n2)cc1 (stereo not drawn)	-2.7	-0.1	-2.3	0.2	3.5	x	x	x	x
COc1cc(CN2CCCC(C(=O)c3ccc4c5c(cccc35)CC4)C2)cc(OC)c1O (stereo not drawn)	29.1*	0.5	27.9*	-3.6	-2.7	-2.6	15.4	39.7*	7.8
CCOC(=O)CNc1nnc(SCC(=O)OCC)[nH]c1=O	25.6*	-1.8	58.9*	-6.3	0.4	-7.3	41.1*	83.0*	53.9*
C=CCn1cccc(/C=C/C(=O)c2ccc(C(C)(C)C)cc2)c1=S	46.4*	3.8	26.6*	4.3	-3.0	2.9	74.7*	89.6*	0.6
Cc1ccc(Cn2cc(CN3[C@@H](Cc4ccccc4)COc4cc(Br)ccc4S3(=O)=O)nn2)cc1	x	-2.2	-2.0	-3.2	-1.5	x	x	x	x
CCOC(=O)C1=CC[C@@H](c2ccccc2)N(S(=O)(=O)c2ccc(C)cc2)[C@H]1C#N	57.7*	-2.4	27.5*	-5.7	-1.2	x	29.7*	65.0*	22.3*
COc1cccc2[nH]c3ccccc3c(=O)c12	-5.7	x	x	x	x	x	x	x	x
CC1(C)Cc2c(c(-c3ccccc3)[nH]c(=O)c2C#N)CS1	1.8	-0.3	-2.2	0.3	-1.1	-4.1	x	x	x
SMILES	ABHD5 PLIN5 PPI	UHRF1 MBD2 ctr	PRMT1 FP inh	MBD2 DNA inh	LEDGF integ inh	RBBP9 inhibitor	ABHD5-PLIN5 conf	HNF4 split-luc	PRMT1 confirm
COC(=O)[C@]12C[C@H](CC(=O)NCC34CC5CC(CC(C5)C3)C4)C(=O)N(Cc3ccco3)C1=C[C@H](C1CCCC1)O[C@@H]2C	x	-0.4	-1.4	-1.8	4.5	x	x	x	x
Cc1c(C(=O)OCC(C)C)[nH]c2c1C(=O)CC(c1ccco1)C2 (stereo not drawn)	28.0*	3.5	31.0*	5.9	5.3	-1.5	6.1	7.7	8.6
COC(=O)C1=C(C)N(C)C(=NCc2ccc3c(c2)OCO3)NC1c1cccc(C(F)(F)F)c1 (stereo not drawn)	x	6.7	2.0	-1.0	-2.3	x	x	x	x
CCc1ccc(/C=C/C(=O)c2cc(Br)ccc(=O)c2O)cc1	30.3*	3.6	31.5*	-1.7	13.2	-8.0	61.4*	46.3*	18.5
O=C(NC1CC1)c1cc(-c2ccco2)nc2ccccc12	-1.4	x	x	x	x	0.5	x	x	x
C=CCN(CC#CC(=C)C)CC1CC1	x	-0.1	0.6	-5.8	-0.5	x	x	x	x
Cc1ccc(NC(=O)Cn2cc(C=O)c3ccccc32)cc1	0.0	-0.6	-1.9	0.2	-1.5	x	x	x	x
N#Cc1ccc(C(C(=O)Nc2ccc3c(c2)OCCO3)n2c(=O)c(-c3ccco3)nc3ccccc32)cc1 (stereo not drawn)	31.1*	-4.3	3.5	-3.9	5.5	x	32.2*	7.7	x
COc1ccc(Cn2cc(COC(=O)Nc3ccc(F)cc3)nn2)cc1	x	0.9	-2.0	-5.3	4.1	x	x	x	x
CNc1ccccc(C(=O)/C=C/c2ccccc2OC)c1=O	31.6*	2.3	35.5*	4.6	-1.1	-5.3	68.7*	48.2*	39.0*
O=C(NC1CCCCN(Cc2cccc(C(F)(F)F)c2)C1=O)c1ccc(F)cc1 (stereo not drawn)	x	0.0	-2.2	2.0	4.4	x	x	x	x
COc1ccc(/C=C2\CC3(OC(=O)c4cccc(F)c4)CCCN2C3)cc1 (stereo not drawn)	x	-0.2	7.1	7.4	-1.8	x	x	x	x
CCOc1ccc(NC(C)=O)cc1N	1.9	0.0	2.3	2.5	-2.2	x	x	x	x

Source: PubChem (The Scripps Research Institute Molecular Screening Center)
